{"data": "Results gathered from unrelated publications", "cell line": "HeLa", "read-out": "cell growth or viability"}
{"Structure (SMILES)": "CC(C)CNC(=S)N/N=C/c1cccc2cc3ccccc3nc12", "test": "MTT", "setting": "48 h", "IC50 [µM]": 25.5}
{"Structure (SMILES)": "CCC(=CCc1c(O)cc2c(c1O)C(=O)C[C@@H](c1ccccc1O)O2)CC", "test": "MTT", "setting": "48 h", "IC50 [µM]": 51.3}
{"Structure (SMILES)": "CC(=O)O[C@@]12CO[C@@H]1C[C@H](O)[C@@]1(C)C(=O)[C@H](O)C3=C(C)[C@@H](OC(=O)[C@H](O)[C@@H](NC(=O)OC(C)(C)C)c4ccccc4)C[C@@](O)([C@@H](OC(=O)c4ccccc4)[C@H]21)C3(C)C", "test": "MTT", "setting": "48 h", "IC50 [µM]": 60.7}
{"Structure (SMILES)": "CC(C)CCOc1cc(C(=O)C[n+]2cn(Cc3ccccc3)c3ccccc32)c(OCCC(C)C)c2ccccc12", "test": "MTT", "setting": "24 h", "IC50 [µM]": 14.8}
{"Structure (SMILES)": "CC(=O)O[C@H]1C(=O)[C@@]2(C)[C@H]([C@H](OC(=O)c3ccccc3)[C@]3(O)C[C@H](OC(=O)[C@H](O)[C@@H](NC(=O)c4ccccc4)c4ccccc4)C(C)=C1C3(C)C)[C@]1(OC(C)=O)CO[C@@H]1C[C@@H]2O", "test": "MTT", "setting": "48 h", "IC50 [µM]": 15.8}
{"Structure (SMILES)": "CSc1ccccc1-c1ccc(C(N)=O)c2[nH]c3c(c12)CC(N)CC3 (stereo not shown)", "IC50 [µM]": 0.21}
{"Structure (SMILES)": "CN(C)c1cccc(Nc2nc(-c3ccncc3)nc3c2CNCC3)c1", "test": "MTT", "IC50 [µM]": 32.4}
{"Structure (SMILES)": "CCC(=CCc1c(O)cc2c(c1O)C(=O)CC(c1ccc(O)cc1)O2)CC (stereo in doubt)", "test": "MTT", "IC50 [µM]": 19.1}
{"Structure (SMILES)": "C=C[C@]1(C)C=C2CC[C@H]3C(C)(C)CCC[C@]3(C)[C@H]2CC1", "test": "MTT", "setting": "75 h", "IC50 [µM]": 130}
{"Structure (SMILES)": "CC(C)CCOc1cc(C[n+]2cn(CCC(C)C)c3cc(-c4ccccc4)c(-c4ccccc4)cc32)c(OCCC(C)C)c2ccccc12", "test": "MTT", "setting": "24 h", "IC50 [µM]": 11.2}
{"Structure (SMILES)": "CN(C)c1ccc(Nc2nc(-c3ccncc3)nc3c2CC(N)CC3)cc1 (stereo not shown)", "test": "MTT", "IC50 [µM]": 38.2}
{"Structure (SMILES)": "COc1cccc2c1C(=O)c1c(O)c3c(c(O)c1C2=O)C[C@@](O)(C(=O)CO)C[C@@H]3O[C@H]1C[C@H](N)[C@H](O)[C@H](C)O1", "test": "MTT", "IC50 [µM]": 6.89}
{"Structure (SMILES)": "COc1ccc(-c2n(CCC(C)C)c3ccccc3[n+]2Cc2cc(OCCC(C)C)c3ccccc3c2OCCC(C)C)cc1", "test": "MTT", "setting": "24 h", "IC50 [µM]": 10.9}
{"Structure (SMILES)": "Cc1cccc(NC(=O)Cn2cc(COc3ncnc4[nH]cnc34)nn2)c1", "test": "MTT", "IC50 [µM]": 28.6}
{"Structure (SMILES)": "CC(C)CCOc1cc(C(=O)C[n+]2cn(C)c3ccccc32)c(OCCC(C)C)c2ccccc12", "test": "MTT", "setting": "24 h", "IC50 [µM]": 13.9}
{"Structure (SMILES)": "CNC(=S)N/N=C/c1cccc2cc3ccccc3nc12", "test": "MTT", "setting": "48 h", "IC50 [µM]": 21.8}
{"Structure (SMILES)": "COc1cccc(Nc2nc(-c3ccncc3)nc3c2CNCC3)c1", "test": "MTT", "IC50 [µM]": 23.2}
{"Structure (SMILES)": "CN(C)C1CCc2[nH]c3c(C(N)=O)ccc(-c4ccccc4Cl)c3c2C1 (stereo not shown)", "IC50 [µM]": 0.19}
{"Structure (SMILES)": "O=[N+]([O-])c1ccc(NC(=S)N/N=C/c2cccc3cc4ccccc4nc23)cc1", "test": "MTT", "setting": "48 h", "IC50 [µM]": 7.5}
{"Structure (SMILES)": "O=C(Cn1cc(COc2ncnc3[nH]cnc23)nn1)Nc1ccc([N+](=O)[O-])cc1", "test": "MTT", "IC50 [µM]": 10.4}
{"Structure (SMILES)": "Cc1cc2c(cc1C)[n+](Cc1cc(OCCC(C)C)c3ccccc3c1OCCC(C)C)cn2CCC(C)C", "test": "MTT", "setting": "24 h", "IC50 [µM]": 8.9}
{"Structure (SMILES)": "COc1cccc2c1C(=O)c1c(O)c3c(c(O)c1C2=O)C[C@@](O)(C(=O)CO)C[C@@H]3O[C@H]1C[C@H](N)[C@H](O)[C@H](C)O1", "test": "MTT", "setting": "75 h", "IC50 [µM]": 0.27}
{"Structure (SMILES)": "CCCCCCCCOc1cc(C(=O)C[n+]2cn(CCC(C)C)c3ccccc32)c(OCCCCCCCC)c2ccccc12", "test": "MTT", "setting": "24 h", "IC50 [µM]": 14.3}
{"Structure (SMILES)": "COc1cccc(-c2cc(NCc3ccc4c(c3)OCO4)nc(N)n2)c1", "test": "CCK-8", "setting": "72 h", "IC50 [µM]": 0.188}
{"Structure (SMILES)": "COc1ccc(NC(=S)N/N=C/c2cccc3cc4ccccc4nc23)cc1", "test": "MTT", "setting": "48 h", "IC50 [µM]": 14.8}
{"Structure (SMILES)": "COc1cc(C(=O)C[n+]2cn(CCC(C)C)c3ccccc32)c(OC)c2ccccc12", "test": "MTT", "setting": "24 h", "IC50 [µM]": 17}
{"Structure (SMILES)": "CCCNC(=S)N/N=C/c1cccc2cc3ccccc3nc12", "test": "MTT", "setting": "48 h", "IC50 [µM]": 36.2}
{"Structure (SMILES)": "CC(C)CCOc1cc(C(=O)C[n+]2ccn(CCC(C)C)c2)c(OCCC(C)C)c2ccccc12", "test": "MTT", "setting": "24 h", "IC50 [µM]": 10.1}
